Results reported in the RNAGym collection of RNA variant scans (doi:10.1126/science.aae0568).
Variants at the floor of the assay were thinned out.

B1: tRNA (parent)
chain: GUUCCGUUGGCGUAAUGGUAACGCGUCUCCCUCCUAAGGAGAAGACUGCGGGUUCGAGUCCCGUACGGAACG

Variants of: B1
Experiment: yeast fitness relative to wild type (ratio to wild type); higher = fitter; tRNA-Arg(CCU), competitive growth, 37 C, YPD
Outline: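 Start and end populations of a pooled competition were compared by 100-nucleotide paired-end sequencing of gene amplicons. The Saccharomyces cerevisiae strains carried tRNA-Arg(CCU) gene variants at the native genomic locus, synthesised with a 3% per-site mutation rate at 69 sites, and competed in YPD at 37°C for 24 hours in six parallel replicates. Darwinian fitness relative to wild type was based on the change in genotype frequencies. Genotypes required ≥ 100 starting reads, and estimates < 0.5 were set to 0.5.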
C4U C24A A57G A70C gave a yeast fitness of no more than 0.5.
In the case of C4U A20G A45U C61U C62G, the yeast fitness is reported as 0.53.
In the case of C4U C24U A69C, the yeast fitness is reported as 0.677.
C4U C24U A43G G51C U54C showed a yeast fitness of no more than 0.5.
Work on C4U A40U C66U yielded a yeast fitness of 0.762.
In the case of C4U C11A A37C C49U C60G A70C, the yeast fitness is reported as no more than 0.5.
C4U A15C G17A G18A A36C C55U C66A gave a yeast fitness of no more than 0.5.
Work on C4U C22U C31U C60G A70G yielded a yeast fitness of 0.52.
Variant C4U A43C G67A has a yeast fitness of 0.733.
Variant C4U C5U G9A G10A A15C C46A has a yeast fitness of 0.619.
For C4U C29U C31U U59C, the yeast fitness was no more than 0.5.
C4U A42C A69U gave a yeast fitness of 0.633.
In the case of C4U C24A C60G C66U, the yeast fitness is reported as no more than 0.5.
C4U A15G G23C A37U U47C A65U gave a yeast fitness of no more than 0.5.
Variant C4U A37U G52C A65C has a yeast fitness of no more than 0.5.
Variant C4U C22G G50C has a yeast fitness of 0.533.
Work on C4U C27A A40C yielded a yeast fitness of no more than 0.5.
Variant C4U C30G A36U A70C has a yeast fitness of no more than 0.5.
C4U A20C U47A A65U showed a yeast fitness of no more than 0.5.
C4U A45C C60G A69G gave a yeast fitness of no more than 0.5.
Variant C4U A69C has a yeast fitness of 1.02.
Work on C4U A69U yielded a yeast fitness of 1.02.
Variant C4U A36C A45C has a yeast fitness of no more than 0.5.
In the case of C4U C24G A42C, the yeast fitness is reported as no more than 0.5.
With C4U C11A U28A C31U G51C the yeast fitness was 0.622.
C4U A65U gave a yeast fitness of 1.04.
Work on C4U A57C C62U yielded a yeast fitness of 0.601.
With C4U A15U A42C U47A A65G the yeast fitness was no more than 0.5.
In the case of C4U A43C C62U, the yeast fitness is reported as 0.965.
Variant C4U C27U C29G A42C has a yeast fitness of no more than 0.5.
Work on C4U A21C C22A C60U yielded a yeast fitness of no more than 0.5.
C4U C22A U35A C49G G63C gave a yeast fitness of no more than 0.5.
C4U A42G A65U showed a yeast fitness of 0.611.
C4U A21C A42G showed a yeast fitness of no more than 0.5.
C4U C11G C34U C60A gave a yeast fitness of no more than 0.5.
In the case of C4U A15C C27A C31U A43G C60A, the yeast fitness is reported as 0.526.
C4U A20C gave a yeast fitness of 1.03.
With C4U C24G U26A U28G U47C the yeast fitness was no more than 0.5.
For C4U A36G A69C, the yeast fitness was 0.8.
For C4U C11A C46U, the yeast fitness was 0.661.
Variant C4U A37G A45U has a yeast fitness of 0.707.
In the case of C4U A57C G58A, the yeast fitness is reported as 0.58.
In the case of C4U C5G C34U U54A G67U, the yeast fitness is reported as no more than 0.5.
C4U C29A G52C C55A C61A G68U showed a yeast fitness of no more than 0.5.
In the case of C4U A36U G68A, the yeast fitness is reported as no more than 0.5.
C4U A15U A45C gave a yeast fitness of 0.611.
C4U A36C U54C gave a yeast fitness of no more than 0.5.
Variant C4U C5G U16C C24G A42C G58A has a yeast fitness of 0.571.
For C4U C11A U26G G50C, the yeast fitness was 0.536.
Work on C4U C27G A45C C55U G67C yielded a yeast fitness of no more than 0.5.
C4U A14U A43U G68A gave a yeast fitness of no more than 0.5.
C4U A20C C34U C55U showed a yeast fitness of 0.532.
C4U C11A A42G G48C G63U G67A showed a yeast fitness of no more than 0.5.
C4U A15C A37G A40G G68U gave a yeast fitness of no more than 0.5.
In the case of C4U C11U G25C G41A U54C, the yeast fitness is reported as no more than 0.5.
C4U C5U C27G C31G gave a yeast fitness of no more than 0.5.
With C4U A14U C24G C30U C60G C62U the yeast fitness was 0.663.
Variant C4U C30G C46U G52A A65C has a yeast fitness of no more than 0.5.
With C4U C22U U35C G56A A70C the yeast fitness was no more than 0.5.
For C4U A15G C60G, the yeast fitness was 0.537.
For C4U C24U U28C C30A, the yeast fitness was 0.636.
C4U A20C C55G gave a yeast fitness of no more than 0.5.
In the case of C4U A15G C27U G41A, the yeast fitness is reported as no more than 0.5.
C4U A21U U35C G50C gave a yeast fitness of no more than 0.5.
With C4U C30A A70G the yeast fitness was 0.769.
C4U C30A A70U gave a yeast fitness of 0.799.
C4U C29U A43U showed a yeast fitness of 0.756.
C4U C27G A45C C55U gave a yeast fitness of 0.559.
C4U A42U C61A A65C showed a yeast fitness of no more than 0.5.
Variant C4U C22G C24U C62G has a yeast fitness of no more than 0.5.
For C4U C11G C34U C55A A65U A70G, the yeast fitness was no more than 0.5.
In the case of C4U A20C C34G A36G, the yeast fitness is reported as 0.606.
With C4U C24G A57G the yeast fitness was no more than 0.5.
In the case of C4U C30A U54C, the yeast fitness is reported as 0.739.
For C4U C30A A45U, the yeast fitness was 0.77.
With C4U C27U A43G the yeast fitness was 0.649.
Work on C4U C30A G39C yielded a yeast fitness of 0.598.
C4U C5G C60G showed a yeast fitness of no more than 0.5.
For C4U A21U A36G A43C C55U A65G, the yeast fitness was no more than 0.5.
For C4U C29U C62U U64C A65U, the yeast fitness was no more than 0.5.
Work on C4U C29U C30G yielded a yeast fitness of no more than 0.5.
C4U C24A C60A showed a yeast fitness of 0.724.
Work on C4U C27G U53A yielded a yeast fitness of no more than 0.5.
C4U A21G G52A gave a yeast fitness of no more than 0.5.
